Experimental data reported in article PMC3164867 (Journal of medicinal chemistry, 2009).
pIC50: −log10 of the molar value.

Key:
Solubility = assay type: physicochemical; conditions: preliminary evidence
[1] = system: Molt-4 (T-cell lymphoma) or Raji tumors (B-cell lymphoma); assay type: in vivo, nude mice
Summary of the method: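 Athymic Nu/Nu mice, 4–6 weeks old, bore sc Molt-4 or Raji (1 × 10^7 cells, right upper back) and A549 (1 × 10^6 cells, left upper back), studied at 10–15 mm. Under pentobarbital ip anesthesia, Cy5.5-conjugated test compound given iv by tail vein; serial NIRF imaging 5 min–120 h (10 nmol), 30 s exposures. Ex vivo organs and tumors at 24 h (0.25 or 1 nmol); ROI mean intensity minus heart background.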

activated α4β1 integrin = activated α4β1 integrin (Homo sapiens, UniProt P05556+P13612); assay type: cell-based; conditions: for potency (in words): SAR summary, Molt-4 cell adhesion
Sequence of activated α4β1 integrin (P13612 34-1032): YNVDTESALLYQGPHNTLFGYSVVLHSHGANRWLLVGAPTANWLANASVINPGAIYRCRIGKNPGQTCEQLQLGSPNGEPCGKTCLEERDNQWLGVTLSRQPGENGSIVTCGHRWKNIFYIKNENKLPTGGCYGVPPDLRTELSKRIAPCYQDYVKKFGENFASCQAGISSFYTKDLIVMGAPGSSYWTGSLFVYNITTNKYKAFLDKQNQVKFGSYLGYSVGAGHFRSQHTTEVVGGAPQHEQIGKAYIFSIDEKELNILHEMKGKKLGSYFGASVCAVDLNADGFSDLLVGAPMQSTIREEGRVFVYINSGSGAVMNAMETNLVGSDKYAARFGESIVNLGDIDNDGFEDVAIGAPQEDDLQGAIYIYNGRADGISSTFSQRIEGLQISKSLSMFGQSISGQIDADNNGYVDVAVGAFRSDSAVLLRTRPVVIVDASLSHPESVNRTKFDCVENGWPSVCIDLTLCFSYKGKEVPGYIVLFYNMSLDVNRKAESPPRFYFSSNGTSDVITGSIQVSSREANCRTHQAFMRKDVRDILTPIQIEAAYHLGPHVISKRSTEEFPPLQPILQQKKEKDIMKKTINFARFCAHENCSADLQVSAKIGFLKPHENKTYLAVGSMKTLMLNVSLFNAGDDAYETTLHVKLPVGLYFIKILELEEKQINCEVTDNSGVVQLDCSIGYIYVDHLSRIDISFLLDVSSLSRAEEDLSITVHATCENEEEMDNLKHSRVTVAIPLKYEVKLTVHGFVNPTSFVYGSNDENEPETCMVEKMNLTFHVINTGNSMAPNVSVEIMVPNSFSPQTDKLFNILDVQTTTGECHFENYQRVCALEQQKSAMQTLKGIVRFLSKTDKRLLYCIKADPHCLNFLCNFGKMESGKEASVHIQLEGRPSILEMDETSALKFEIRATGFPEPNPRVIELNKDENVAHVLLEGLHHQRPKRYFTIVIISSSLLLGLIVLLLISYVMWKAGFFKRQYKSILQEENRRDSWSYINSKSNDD
Sequence of activated α4β1 integrin (P05556 21-798): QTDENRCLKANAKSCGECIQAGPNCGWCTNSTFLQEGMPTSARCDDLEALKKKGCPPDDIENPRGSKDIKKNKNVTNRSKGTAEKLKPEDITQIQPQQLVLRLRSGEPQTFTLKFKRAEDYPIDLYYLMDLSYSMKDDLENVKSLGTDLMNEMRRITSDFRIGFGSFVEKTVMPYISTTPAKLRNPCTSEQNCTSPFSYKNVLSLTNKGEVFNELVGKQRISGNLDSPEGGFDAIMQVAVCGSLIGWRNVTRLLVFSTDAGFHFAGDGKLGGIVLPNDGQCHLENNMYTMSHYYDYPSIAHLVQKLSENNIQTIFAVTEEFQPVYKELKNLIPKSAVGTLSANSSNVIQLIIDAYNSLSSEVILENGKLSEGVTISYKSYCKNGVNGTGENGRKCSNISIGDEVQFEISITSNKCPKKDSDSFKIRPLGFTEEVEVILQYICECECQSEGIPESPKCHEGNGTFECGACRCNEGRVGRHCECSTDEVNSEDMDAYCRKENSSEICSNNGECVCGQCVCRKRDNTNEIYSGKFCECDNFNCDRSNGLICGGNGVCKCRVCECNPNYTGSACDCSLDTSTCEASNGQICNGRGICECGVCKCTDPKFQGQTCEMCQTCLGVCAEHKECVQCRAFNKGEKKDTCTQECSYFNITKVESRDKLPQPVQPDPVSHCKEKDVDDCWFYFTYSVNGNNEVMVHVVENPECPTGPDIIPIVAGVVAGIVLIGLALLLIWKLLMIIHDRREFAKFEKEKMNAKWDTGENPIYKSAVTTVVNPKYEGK

[2] = iv tail vein, nude mice with Molt-4 or Raji and A549 xenografts, NIRF imaging

2-(1E,3E,5E)-5-3-(R)-1-(1-(R)-2-(R)-2-[2-(4-(benzo[d]thiazol-2-ylamino)phenyl)\acetamido]-6-(E)-3-(pyridin-3-yl)acrylamido)hexanamido)-5-carboxypentanamido)cyclohexyl)-27-carbamoyl-1,9,13,21,25,33-hexaoxo-5,17-dioxa-2,8,14,20,26,32-hexa-azaheptatriacontan-37-yl)-1,1-dimethyl-6,8-disulfonato-1H-benzo[e]indol-2(3H)-ylid-ene)penta-1,3-dienyl)-3-ethyl-1,1-di-methyl-1H-benzo[e]indolium-6,8-disulfonate [Compound 6-Cy5.5]
solubility (in words) (Solubility): improved solubility
organ signal (in words) ([1]; ex vivo NIRF of organs): low liver, muscle, lung, and spleen signal
kidney:tumor ratio (in words) ([1]; ex vivo NIRF, preliminary, compared with 1-Cy5.5): improvement in the kidney:tumor ratio
tumor uptake first observed post injection [1, 2]: 5 min
tumor uptake persisted post injection [1, 2]: up to 120 h

NC(=O)C1(NC(=O)[C@H](CCCC(=O)O)NC(=O)[C@H](CCCCNC(=O)/C=C/c2cccnc2)NC(=O)Cc2ccc(Nc3nc4ccccc4[nH]3)cc2)CCCCC1 [Compound 2, reference compound]
potency relative to bisaryl urea 1 (fold less potent) (activated α4β1 integrin; compared with 1): 10 fold

NC(=O)C1(NC(=O)[C@@H](CCCC(=O)O)NC(=O)[C@@H](CCCCNC(=O)/C=C/c2cccnc2)NC(=O)c2cccc(Nc3nc4cc(Br)ccc4[nH]3)c2)CCCCC1 [Compound 3]
pIC50 (activated α4β1 integrin): 7.52

Cc1ccc2[nH]c(Nc3ccc(C(=O)N[C@H](CCCCNC(=O)/C=C/c4cccnc4)C(=O)N[C@H](CCCC(=O)O)C(=O)NC4(C(N)=O)CCCCC4)cc3)nc2c1 [Compound 5]
pIC50 (activated α4β1 integrin): 6.31
potency (in words) (activated α4β1 integrin): mid nM potency

NC(=O)C1(NC(=O)[C@@H](CCCC(=O)O)NC(=O)[C@@H](CCCCNC(=O)/C=C/c2cccnc2)NC(=O)Cc2ccc(Nc3nc4ccccc4s3)cc2)CCCCC1 [Compound 6, (R)-5-(R)-[2-{2-[4-(Benzothiazol-2-ylamino)-phenyl]acetylamino}-6-(E)-(3-pyridin-3-yl-acryloylamino)hexanoylamino]-5-(1-carbamoylcyclo-hexylcarbamoyl)pentanoic Acid]
potency (in words) (activated α4β1 integrin): equipotent to 1

Cc1cccc2oc(Nc3ccc(CC(=O)N[C@H](CCCCNC(=O)/C=C/c4cccnc4)C(=O)N[C@H](CCCC(=O)O)C(=O)NC4(C(N)=O)CCCCC4)cc3)nc12 [Compound 7]
potency (in words) (activated α4β1 integrin): low nM potency

Cc1cccc2oc(Nc3ccc(C(=O)N[C@H](CCCCNC(=O)/C=C/c4cccnc4)C(=O)N[C@H](CCCC(=O)O)C(=O)NC4(C(N)=O)CCCCC4)cc3)nc12 [Compound 9]
potency (in words) (activated α4β1 integrin): complete loss of potency

NC(=O)C1(NC(=O)[C@@H](CCCC(=O)O)NC(=O)[C@@H](CCCCNC(=O)/C=C/c2cccnc2)NC(=O)c2ccc(Nc3nc4ccccc4o3)cc2)CCCCC1 [Compound 10]
potency (in words) (activated α4β1 integrin): complete loss of potency

NC(=O)C1(NC(=O)[C@@H](CCCC(=O)O)NC(=O)[C@@H](CCCCNC(=O)/C=C/c2cccnc2)NC(=O)c2ccc(Nc3nc4ccccc4s3)cc2)CCCCC1 [Compound 11]
potency (in words) (activated α4β1 integrin): mid nM potency
